OX1R antag-1: human HCRTR1 antagonism; O43613; CHO/OX1R cells, Fluo-8 calcium fluorescence, orexin A; 330,000 tested, 0.43% active; inhibition, % at 5 µM;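 active means inhibition above its plate's threshold, mean inhibition of all tested compounds on the plate plus 3 SD, cut at about 37% in these data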;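 further: 0% = orexin A challenge wells and 100% = SB-334867-A antagonist wells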
TAAR1 agonist: agonists of human TAAR1 | activation, % at 3 µM | Q96RJ0 | 360,000 tested, 0.99% active | CHO RD-HGA16 TAAR1, Fluo-8 calcium fluorescence; vehicle wells 0%, saturating PEA agonist 100%;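 active means activation above the mean activation of all test compounds in the run plus 3 SD, cut at about 38% in these data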
Target sequence (Q96RJ0 whole entry, looked up): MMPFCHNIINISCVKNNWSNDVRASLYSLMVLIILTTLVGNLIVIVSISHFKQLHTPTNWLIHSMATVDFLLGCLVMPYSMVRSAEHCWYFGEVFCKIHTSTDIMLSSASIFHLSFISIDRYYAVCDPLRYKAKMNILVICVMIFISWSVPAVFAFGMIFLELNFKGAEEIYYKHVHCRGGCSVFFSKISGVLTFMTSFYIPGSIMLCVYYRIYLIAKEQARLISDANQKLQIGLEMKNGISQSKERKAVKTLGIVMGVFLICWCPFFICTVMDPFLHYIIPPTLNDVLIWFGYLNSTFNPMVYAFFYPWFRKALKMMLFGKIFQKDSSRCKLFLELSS
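Test system: RD-HGA16 (CHO) cells co-expressing Gα16 and hTAAR1 | Doses: Single dose, 3 µM | Schedule: 17-24 h seeding, 75 min 37 °C dye, 30 min RT | Evaluation: % activation from peak over basal fluorescence ratio, DMSO-to-PEA scaled | Technique: Kinetic Fluo-8 calcium fluorescence | Benchmarks: Low control DMSO, high control PEA (EC100)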
OX1R antag-2: OX1R (human) antagonism | O43613 | OX1R-expressing cells, FRET antagonist read-out | inhibition, % at 6.6 µM | 330,000 tested, 1.8% active | AID 485270; in the data active means inhibition mostly above about 38%, no sharp cut-off; inactive means mostly below about 40%;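 further: 0% = agonist challenge alone and 100% = reference antagonist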
CHO parental Ca: signal in parental CHO cells, OX1R antagonist counter-screen | 330,000 tested, 0.63% active | parental CHO-K1, ATP-induced calcium, Fluo-8 fluorescence | inhibition, % at 5.6 µM;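 active means inhibition above that plate's mean sample inhibition plus 3 SD, cut at about 26% in these data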;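 further: 0% = ATP-challenged DMSO wells and 100% = DMSO wells without ATP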
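Measured by: calcium-sensitive Fluo-8 fluorescence / Test system: CHO parental line / Controls: ATP-challenged DMSO wells low, unchallenged DMSO wells high / Measure: % inhibition / Compound: single nominal dose of 5.6 µM per compound / Replicates: single well per compound, no replicates / Reagent: ATP as calcium-mobilizing challenge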
GPR7 antagonist: human neuropeptides B/W receptor 1 antagonism; P48145; GPR7-expressing cells, fluorescence antagonist assay; inhibition, % at 4.4 µM; 290,000 tested, 1.1% active; in the data active means inhibition above about 16%, passing the limit was not always enough;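 further: cells stimulated with the agonist NPW; 0% = agonist with vehicle and 100% = vehicle without agonist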
Target sequence (P48145 whole entry, looked up): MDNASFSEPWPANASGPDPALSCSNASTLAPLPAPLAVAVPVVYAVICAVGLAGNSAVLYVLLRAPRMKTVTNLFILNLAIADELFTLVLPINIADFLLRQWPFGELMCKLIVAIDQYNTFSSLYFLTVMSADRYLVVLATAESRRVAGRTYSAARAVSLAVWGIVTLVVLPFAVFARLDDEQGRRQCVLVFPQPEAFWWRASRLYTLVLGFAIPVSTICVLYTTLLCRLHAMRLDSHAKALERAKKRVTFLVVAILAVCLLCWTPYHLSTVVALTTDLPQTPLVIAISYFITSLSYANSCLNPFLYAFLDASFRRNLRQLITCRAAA
TAAR1 antag: antagonists of human TAAR1 | 360,000 tested, 1.5% active | CHO RD-HGA16 TAAR1, Fluo-8 calcium fluorescence, antagonist | inhibition, % at 3 µM | AID 624466 | Q96RJ0;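 active means inhibition above a per-plate cutoff, the mean inhibition of test compounds on that plate plus 3 SD, cut at about 49% in these data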;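 further: 0% = DMSO plus EC80 beta-PEA response and 100% = DMSO alone without agonist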
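System: CHO RD-HGA16 cells bearing hTAAR1. Reagent: EC80 β-phenethylamine stimulus. Schedule: seeding 17-24 h prior, 75-min 37 °C, 30-min RT dye loading. Signal: Fluo-8 intracellular calcium dye fluorescence, real-time kinetic reads. Read-out: % inhibition from peak post-agonist over basal fluorescence ratio. Benchmarks: vehicle wells and EC80 agonist wells. Replicates: n of 1.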
The depositor's hits bear a star; x = no result shown; ! = repeats disagree. Compounds with a hit are over-represented: about 4.6% of the library has one in this group of screens.

SMILES	OX1R antag-1	TAAR1 agonist	OX1R antag-2	CHO parental Ca	GPR7 antagonist	TAAR1 antag
O=C(COc1ncnc2cc([N+](=O)[O-])ccc12)N(CCc1ccccc1)Cc1ccccc1	54.0*	20.8	11.7	72.4*	-11.0	14.9
Cn1c(=O)c2c(ncn2CC(=O)OCC(=O)NC(c2ccccc2)c2ccccc2)n(C)c1=O	-30.1	0.2	26.0	-3.4	-6.8	-4.5
O=C(Nc1cccc(F)c1)Nc1ccc2c(c1)CCC2	-1.6	0.8	24.4	22.2	-4.4	14.1
Cc1ccc(CNC(=O)CN(C)S(=O)(=O)c2cccc3nsnc23)cc1	-18.9	12.9	71.3*	-20.5	-0.8	-20.8
CSc1ccc2c(c1)C(N1CCN(C)CC1)Cc1ccccc1S2 (configuration not stated)	20.5	13.1	9.2	12.3	35.1*	35.8
COc1ccc(CCC(=O)Nc2ccc(Cl)c(S(=O)(=O)N3CCCC3)c2)cc1	35.5	-0.1	25.8	52.6*	20.6*	3.7
COc1cc(/C=C/C(=O)OCC(=O)N(CC(C)C)c2c(N)n(Cc3ccccc3)c(=O)[nH]c2=O)ccc1O	x	25.2	x	x	x	49.4*
O=C(CSc1cccc(C(F)(F)F)c1)Nc1nnc(C2CC2)s1	8.9	3.3	3.4	4.5	x	-24.2
C#CCSc1nnc(-c2ccc([N+](=O)[O-])cc2)o1	-3.3	2.4	51.5*	-2.9	-5.0	13.1
OC(CNCc1ccc(Cl)cc1)COc1ccccc1 (configuration not stated)	-24.4	26.8	9.1	-14.1	8.4	-3.5
CCOC(=O)CSc1nc2c(c(=O)[nH]c(=O)n2C)n1Cc1ccccc1	-26.6	1.7	-4.5	-8.3	-5.5	0.0
Cc1ccc(CNC(=O)c2cc3c(C)nc4ccccc4c3o2)cc1	-21.6	0.1	56.8*	23.6	-13.9	28.0
O=C(O)CCCn1cc(NC(=O)COc2ccccc2[N+](=O)[O-])cn1	-13.2	0.8	14.8	-1.2	-15.4	6.6
Cn1c(N=Nc2ccccc2)nc2ccccc21	-25.6	-1.5	63.6*	-18.5	-2.2	-18.1
COc1ccc(/C=C2/C(=O)N(c3c(F)c(F)c(F)c(F)c3F)N=C2C)cc1	-1.6	42.1*	13.0	5.2	-11.1	27.5
CC1(C)CCCN(C(=O)N2c3ccccc3Sc3ccccc32)C1	-36.4	5.9	20.9	-8.7	-16.5	-0.3
C=CCNC(=O)/C(C#N)=C/c1c(C)nn(-c2ccc(Cl)cc2)c1Cl	-25.2	1.6	17.4	-10.3	-3.1	-15.3
Cc1ccc(S(=O)(=O)Oc2ccc(/C=C3\N=C(c4cccc(C)c4)OC3=O)cc2)cc1	-8.0	0.1	3.9	0.4	-4.7	22.3
O=C(c1ccc2c(c1)C(=O)N(Cc1ccco1)C2=O)N1CCOCC1	-11.1	10.5	17.6	-9.5	-0.8	-6.5
O=C(Nc1cc2c(cc1[N+](=O)[O-])OCCO2)c1cccnc1	-5.7	2.5	50.2*	-14.3	x	-12.4
Clc1ccc(-c2noc(CN3CCCC3)n2)cc1	-17.9	17.7	9.6	-16.8	-3.2	0.4
COc1ccc(CN(C(=O)c2snc(C(N)=O)c2N)C(C)C(=O)NCc2ccc(F)cc2)cc1 (configuration not stated)	-8.9	14.3	37.3	6.1	-3.8	19.5
CC1(C)Cc2c(sc3nc4n(-c5ccccc5)cnn4c(=O)c23)CO1	-1.8	0.1	3.0	4.2	-12.9	-25.4
O=c1c2ccccc2nc2c3ccccc3c(NCCO)nn12	-19.3	2.1	49.5*	-9.3	-12.5	24.1
COc1ccc(Cc2n[nH]c(=S)n2NC(=O)Nc2ccc(Cl)c(Cl)c2)cc1	30.3	12.1	58.4*	52.4*	14.6	-26.6
SMILES	OX1R antag-1	TAAR1 agonist	OX1R antag-2	CHO parental Ca	GPR7 antagonist	TAAR1 antag
CCN1C(=O)c2cccc3c(N)ccc(c23)C1=O	58.5*	136.3*	18.6	46.3*	16.4	42.2
COc1cc(/C=N/NC(=S)NC(C)C)ccc1OCC(=O)Nc1c(C)cc(C)cc1C	-19.1	7.2	7.0	-3.0	-7.7	49.8*
CC(=O)Nc1cccc(NC(=O)c2cc(-c3ccccn3)nc3ccc(Cl)cc23)c1	-16.7	9.2	10.8	-18.5	-8.0	65.1*
CCOC(=O)Cn1cnc2c(nnn2-c2ccc(OC)cc2)c1=O	6.8	10.1	-1.0	-3.9	-1.3	21.0
C=CCn1c(SCC(=O)c2[nH]c(C)c(C(=O)OCC)c2C)nc2scc(-c3ccc(OC)c(OC)c3)c2c1=O	-23.9	0.0	10.7	-11.6	-16.0	-35.1
CCCN(CC(=O)Nc1ccccc1OC)C(=O)Cc1ccc2c(c1)CCC2	0.0	x	48.4*	-28.0	x	x
Cc1cccc(/C=C/c2nc3ccccc3c(=O)[nH]2)c1	-17.6	0.6	69.2*	-13.7	0.1	1.9
COc1ccc(CCn2c(=N)c(C(=O)NCC3CCCO3)cc3c(=O)n4cccc(C)c4nc32)cc1 (configuration not stated)	-38.0	3.7	35.0*	-16.7	-22.5	11.3
O=C(CSc1nnc2ccc(-c3cccnc3)nn12)Nc1ccccc1	-14.8	1.1	40.0	-11.2	x	-9.6
CC(=O)N1CCN(S(=O)(=O)c2cccc(C(=O)Nc3ccc(C)cn3)c2)CC1	-0.1	2.7	1.7	-7.3	-2.6	-16.3
O=C(O)C1C2CCC(C2)C1C(=O)Nc1ccc(Cl)c(Cl)c1 (configuration not stated)	-12.8	1.6	2.9	-16.1	x	-26.5
Cc1ccc(S(=O)(=O)N/N=C2/CCCCC2C2CCCCC2)cc1[N+](=O)[O-] (configuration not stated)	-15.4	-1.2	12.8	-6.7	-9.9	0.9
O=C(Nc1ccc(-c2nc3ccc(NC(=O)c4cccs4)cc3[nH]2)cc1)c1cccs1	-7.5	5.1	29.5	8.9	6.3	60.6*
CCOC(=O)C1=C(c2ccccc2)NC(=O)NC1c1ccc(O)c(OCC)c1 (configuration not stated)	-10.2	0.7	14.5	-6.0	-7.2	-11.9
NS(=O)(=O)c1ccc(CCNC(=O)c2ccncc2)cc1	-48.0	-0.8	4.5	3.4	-1.7	-3.2
Fc1ccccc1CNc1nc(NCC2CC2)nc2ccsc12	x	37.9*	x	x	x	43.7
CC(C)N(C(=O)CSc1nc2ccccc2n1-c1ccccc1)C(C)C	-23.1	1.2	54.7*	-31.1	6.5	-9.5
O=C(NC1CCCC1)C(c1ccccc1)N(Cc1ccc(F)cc1)C(=O)c1csnn1 (configuration not stated)	-29.1	-4.0	20.3	-29.8	4.8	14.3
Cc1cccn2c(=O)c3cc(C(=O)NCCN4CCOCC4)c(=N)n(CCN4CCOCC4)c3nc12	-0.6	-2.8	53.1*	1.3	6.2	7.2

Compound activity as filed in PubChem.
